These results are taken from ChEMBL document CHEMBL3608218, “Optimization of a Dibenzodiazepine Hit to a Potent and Selective Allosteric PAK1 Inhibitor” (ACS Med Chem Lett, 2015).

In brackets after ≈: the same amount, converted by molar mass. Activity calls are given as the source filed them.

Data set [1] has as its target T1, Serine/threonine-protein kinase PAK 2 (Homo sapiens, UniProt Q13177). The experiment in a line: Binding affinity to PAK2 (unknown origin) expressed in HEK293 cells after 1 hr by qPCR analysis. It is filed as cell-based.
A short description of data set [2]: Aqueous solubility of the compound at pH 6.8. It is filed as physicochemical. As to conditions: buffer.
The target in data set [3] is T2, Serine/threonine-protein kinase PAK 4 (Homo sapiens, UniProt O96013). The experiment in a line: Binding affinity to PAK4 (unknown origin) expressed in HEK293 cells after 1 hr by qPCR analysis. It is filed as cell-based.
T2 sequence (O96013 whole entry): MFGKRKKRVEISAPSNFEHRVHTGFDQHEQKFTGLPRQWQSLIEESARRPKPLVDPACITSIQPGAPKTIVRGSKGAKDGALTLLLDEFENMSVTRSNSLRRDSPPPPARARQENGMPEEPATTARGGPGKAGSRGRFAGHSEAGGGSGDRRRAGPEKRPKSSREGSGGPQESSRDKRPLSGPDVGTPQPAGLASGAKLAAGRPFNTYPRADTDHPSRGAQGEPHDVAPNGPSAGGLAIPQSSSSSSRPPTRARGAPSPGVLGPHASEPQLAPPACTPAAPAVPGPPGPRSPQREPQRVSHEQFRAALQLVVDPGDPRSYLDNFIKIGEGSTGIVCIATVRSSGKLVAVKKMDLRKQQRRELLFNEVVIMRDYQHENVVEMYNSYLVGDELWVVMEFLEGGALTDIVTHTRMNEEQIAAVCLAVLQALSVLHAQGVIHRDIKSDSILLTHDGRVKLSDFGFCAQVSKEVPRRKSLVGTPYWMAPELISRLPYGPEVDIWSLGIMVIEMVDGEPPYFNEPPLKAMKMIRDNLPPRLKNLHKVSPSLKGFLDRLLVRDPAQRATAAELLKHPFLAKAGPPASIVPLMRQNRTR
Data set [4] addresses Serine/threonine-protein kinase PAK 3 (Homo sapiens, UniProt O75914). The experiment in a line: Binding affinity to PAK3 (unknown origin) expressed in HEK293 cells after 1 hr by qPCR analysis. It is filed as cell-based.
The target in data set [5] is T3, Serine/threonine-protein kinase PAK 6 (Homo sapiens, UniProt Q9NQU5). In words: Binding affinity to PAK6 (unknown origin) expressed in HEK293 cells after 1 hr by qPCR analysis. Type of data set: cell-based. (Real-time PCR tracks product formation cycle by cycle.)
T3 sequence (Q9NQU5 whole entry): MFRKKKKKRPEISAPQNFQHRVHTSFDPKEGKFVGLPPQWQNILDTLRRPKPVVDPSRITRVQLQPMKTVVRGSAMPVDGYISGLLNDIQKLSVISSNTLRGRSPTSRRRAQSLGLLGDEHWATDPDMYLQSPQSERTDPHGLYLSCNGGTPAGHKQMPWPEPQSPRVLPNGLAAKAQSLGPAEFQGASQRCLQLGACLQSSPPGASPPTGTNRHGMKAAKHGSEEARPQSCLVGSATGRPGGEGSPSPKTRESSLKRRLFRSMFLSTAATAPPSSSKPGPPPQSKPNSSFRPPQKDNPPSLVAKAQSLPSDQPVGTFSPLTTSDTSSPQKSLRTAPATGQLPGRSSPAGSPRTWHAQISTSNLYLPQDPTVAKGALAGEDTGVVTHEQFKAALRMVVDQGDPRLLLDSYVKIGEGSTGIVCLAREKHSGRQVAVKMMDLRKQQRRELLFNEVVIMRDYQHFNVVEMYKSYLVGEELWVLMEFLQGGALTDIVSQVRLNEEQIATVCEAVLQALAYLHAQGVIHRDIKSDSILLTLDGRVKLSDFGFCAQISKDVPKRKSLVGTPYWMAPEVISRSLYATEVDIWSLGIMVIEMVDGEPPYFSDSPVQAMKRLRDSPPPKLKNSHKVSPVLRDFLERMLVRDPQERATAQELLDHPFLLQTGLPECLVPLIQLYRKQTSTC
Data set [6] deals with T4, Serine/threonine-protein kinase PAK 1 (Homo sapiens, UniProt Q13153). In words: Inhibition of wild type dephosphorylated form of PAK1 (249 to 545) (unknown origin) expressed in Escherichia coli using 5-Fluo-Ahx-AKRRRLSSLRA-COOH as substrate preincubated for 60 mins followed by substrate addition measured after 60 mins by Caliper assay.
T4 sequence (Q13153 whole entry): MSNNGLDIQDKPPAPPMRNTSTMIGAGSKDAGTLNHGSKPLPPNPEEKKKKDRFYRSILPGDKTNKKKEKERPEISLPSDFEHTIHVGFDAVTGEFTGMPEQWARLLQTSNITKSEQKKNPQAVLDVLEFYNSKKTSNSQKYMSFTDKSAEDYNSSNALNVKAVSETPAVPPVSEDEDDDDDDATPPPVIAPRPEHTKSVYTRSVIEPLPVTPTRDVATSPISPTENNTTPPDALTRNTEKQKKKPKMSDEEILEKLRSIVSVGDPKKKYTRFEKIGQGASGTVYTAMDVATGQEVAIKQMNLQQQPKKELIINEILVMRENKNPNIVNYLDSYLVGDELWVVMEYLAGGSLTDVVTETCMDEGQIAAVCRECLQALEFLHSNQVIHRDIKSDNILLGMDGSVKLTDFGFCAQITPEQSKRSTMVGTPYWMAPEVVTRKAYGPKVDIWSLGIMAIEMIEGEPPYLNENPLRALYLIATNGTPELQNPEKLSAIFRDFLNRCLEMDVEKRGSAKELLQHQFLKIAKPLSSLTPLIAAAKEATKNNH
Data set [7] addresses T4, Serine/threonine-protein kinase PAK 1. The experiment in a line: Binding affinity to PAK1 (unknown origin) expressed in HEK293 cells after 1 hr by qPCR analysis. It is filed as cell-based.
For data set [8] the target is unchanged. In words: Inhibition of wild type phosphorylated form of PAK1 (249 to 545) (unknown origin) expressed in Escherichia coli using 5-Fluo-Ahx-AKRRRLSSLRA-COOH as substrate preincubated for 60 mins followed by substrate addition measured after 60 mins by Caliper assay.
Data set [9] deals with Histamine H1 receptor (Homo sapiens, UniProt P35367). In words: Inhibition of recombinant human histamine H1 receptor.
Sequence of Histamine H1 receptor (P35367 whole entry): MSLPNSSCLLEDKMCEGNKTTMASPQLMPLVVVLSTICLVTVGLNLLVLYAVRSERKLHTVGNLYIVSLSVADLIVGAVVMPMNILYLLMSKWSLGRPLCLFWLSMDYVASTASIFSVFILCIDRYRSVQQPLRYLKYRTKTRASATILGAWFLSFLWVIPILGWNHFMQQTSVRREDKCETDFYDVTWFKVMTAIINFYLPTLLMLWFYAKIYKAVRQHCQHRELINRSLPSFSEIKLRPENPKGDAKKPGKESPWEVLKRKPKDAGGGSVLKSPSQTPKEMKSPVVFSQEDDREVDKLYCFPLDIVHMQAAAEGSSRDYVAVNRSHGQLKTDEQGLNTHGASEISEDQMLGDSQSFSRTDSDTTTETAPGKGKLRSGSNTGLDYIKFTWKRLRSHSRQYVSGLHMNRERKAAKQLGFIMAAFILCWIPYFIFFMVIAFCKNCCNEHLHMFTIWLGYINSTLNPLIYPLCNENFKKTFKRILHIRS
In data set [10] the target is T5, Muscarinic acetylcholine receptor M1 (Homo sapiens, UniProt P11229).
T5 sequence (P11229 whole entry): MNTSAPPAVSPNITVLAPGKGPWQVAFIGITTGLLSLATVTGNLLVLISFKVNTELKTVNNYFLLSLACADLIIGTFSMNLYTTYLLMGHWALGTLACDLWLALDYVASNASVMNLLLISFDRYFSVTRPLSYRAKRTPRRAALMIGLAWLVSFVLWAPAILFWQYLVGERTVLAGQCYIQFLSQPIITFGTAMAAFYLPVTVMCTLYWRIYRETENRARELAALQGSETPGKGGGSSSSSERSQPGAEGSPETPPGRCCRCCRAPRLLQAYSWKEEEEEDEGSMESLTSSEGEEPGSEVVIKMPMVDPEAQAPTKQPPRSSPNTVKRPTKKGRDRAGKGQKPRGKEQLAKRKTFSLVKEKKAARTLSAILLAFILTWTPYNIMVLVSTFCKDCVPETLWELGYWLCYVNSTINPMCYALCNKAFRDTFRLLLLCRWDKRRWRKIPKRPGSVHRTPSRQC
The experiment in a line: Inhibition of recombinant human muscarinic M1 receptor.

Data set [11] has as its target Cytochrome P450 3A4 (Homo sapiens, UniProt P08684). The experiment in a line: Inhibition of CYP3A4 midazolam site (unknown origin). It is filed as ADME.
The target of data set [12] is Cytochrome P450 2C9 (Homo sapiens, UniProt P11712). In words: Inhibition of CYP2C9 (unknown origin). It is filed as ADME.
Sequence of Cytochrome P450 2C9 (P11712 whole entry): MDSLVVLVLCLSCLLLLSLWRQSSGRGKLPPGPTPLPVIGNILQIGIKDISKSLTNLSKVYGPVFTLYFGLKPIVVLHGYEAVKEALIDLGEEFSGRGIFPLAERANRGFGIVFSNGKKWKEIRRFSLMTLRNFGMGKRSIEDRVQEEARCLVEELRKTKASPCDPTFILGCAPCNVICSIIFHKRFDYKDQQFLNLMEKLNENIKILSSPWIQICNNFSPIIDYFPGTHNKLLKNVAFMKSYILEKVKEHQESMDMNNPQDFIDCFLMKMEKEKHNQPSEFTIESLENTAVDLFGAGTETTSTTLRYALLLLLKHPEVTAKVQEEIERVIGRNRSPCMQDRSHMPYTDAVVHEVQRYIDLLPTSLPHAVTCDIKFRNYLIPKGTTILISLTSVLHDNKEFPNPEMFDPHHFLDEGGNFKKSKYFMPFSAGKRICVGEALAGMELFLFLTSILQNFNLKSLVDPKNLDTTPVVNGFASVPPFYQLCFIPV
The target of data set [13] is Cytochrome P450 2D6 (Homo sapiens, UniProt P10635). In words: Inhibition of CYP2D6 (unknown origin). It is filed as ADME.
Sequence of Cytochrome P450 2D6 (P10635 whole entry): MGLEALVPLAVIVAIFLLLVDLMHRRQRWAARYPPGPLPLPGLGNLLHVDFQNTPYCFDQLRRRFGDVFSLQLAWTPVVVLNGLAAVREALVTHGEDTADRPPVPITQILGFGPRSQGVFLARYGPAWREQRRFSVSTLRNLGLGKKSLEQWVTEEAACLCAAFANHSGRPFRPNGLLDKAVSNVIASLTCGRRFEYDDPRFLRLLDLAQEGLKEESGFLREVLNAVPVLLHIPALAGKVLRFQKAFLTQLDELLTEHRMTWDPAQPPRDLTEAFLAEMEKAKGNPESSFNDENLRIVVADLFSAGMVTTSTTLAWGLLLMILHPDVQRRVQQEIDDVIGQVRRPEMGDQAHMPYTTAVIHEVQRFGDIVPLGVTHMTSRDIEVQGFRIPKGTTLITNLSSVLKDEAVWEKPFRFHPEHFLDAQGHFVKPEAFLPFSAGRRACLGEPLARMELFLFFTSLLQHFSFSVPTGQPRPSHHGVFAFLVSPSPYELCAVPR
Data set [14] concerns the target T1, Serine/threonine-protein kinase PAK 2. As to conditions: SU8686, 0.009 to 20 uM.
Data set [15] shares this target. As to conditions: SU8686, 6 to 20 uM.
Data set [16] has the same target. As to conditions: SU8686, 0.21 uM.
Data set [17] deals with SU.86.86. The experiment in a line: Cytotoxicity against human SU8686 cells assessed as growth inhibition at 0.21 uM after 5 days by CTG assay in presence of PAK2 shRNA. Type of data set: functional, cell-based.
Data set [18] in a line: Permeability of the compound by PAMPA. It is filed as physicochemical. In a few lines:
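PAMPA permeability was expressed as a calculated fraction absorbed (cFA).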
(In general: PAMPA measures passive passage across an artificial lipid membrane.)

The nature of data set [19]: Aqueous solubility of the compound at pH 4. It is filed as physicochemical. As to conditions: buffer.
Data set [20] concerns SU.86.86. The experiment in a line: Cytotoxicity against human SU8686 cells assessed as growth inhibition at >2 uM after 5 days by CTG assay. Type of data set: functional, cell-based.
Data set [21] is described as follows: Half life in rat liver microsomes. It is filed as ADME. A general note: Liver microsomes are a subcellular fraction often used to study metabolism.
Data set [22] is described as follows: Apparent permeability across apical to basolateral side in human Caco2 cells. Type of data set: ADME, cell-based. As to conditions: Caco-2.
The target of data set [23] is T3, Serine/threonine-protein kinase PAK 6. In words: Inhibition of full length human PAK6 assessed as phosphate incorporation onto MBP preincubated for 5 mins followed by Cdc42, MBP, and mixture of ATP and [32P]-gamma-ATP addition measured after 20 mins by scintillation counting analysis.
Data set [24] addresses T4, Serine/threonine-protein kinase PAK 1. The experiment in a line: Non-ATP competitive inhibition of full-length human PAK1 assessed as phosphate incorporation onto MBP preincubated for 5 mins followed by Cdc42, MBP, and mixture of ATP and [32P]-gamma-ATP addition measured after 20 mins by scintillation counting analysis.
In data set [25] the target is Serine/threonine-protein kinase PAK 5 (Homo sapiens, UniProt Q9P286). In words: Inhibition of full length PAK5 (unknown origin) expressed in HEK293 cells assessed as phosphate incorporation onto MBP preincubated for 5 mins followed by Cdc42, MBP, and mixture of ATP and [32P]-gamma-ATP addition measured after 20 mins by scintillation counting analysis. It is filed as cell-based.

Data set [26] deals with T2, Serine/threonine-protein kinase PAK 4. In words: Inhibition of PAK4 kinase domain (300 to 591) (unknown origin) assessed as phosphate incorporation onto MBP preincubated for 5 mins followed by Cdc42, MBP, and mixture of ATP and [32P]-gamma-ATP addition measured after 20 mins by scintillation counting analysis.

T1 sequence (Q13177 whole entry): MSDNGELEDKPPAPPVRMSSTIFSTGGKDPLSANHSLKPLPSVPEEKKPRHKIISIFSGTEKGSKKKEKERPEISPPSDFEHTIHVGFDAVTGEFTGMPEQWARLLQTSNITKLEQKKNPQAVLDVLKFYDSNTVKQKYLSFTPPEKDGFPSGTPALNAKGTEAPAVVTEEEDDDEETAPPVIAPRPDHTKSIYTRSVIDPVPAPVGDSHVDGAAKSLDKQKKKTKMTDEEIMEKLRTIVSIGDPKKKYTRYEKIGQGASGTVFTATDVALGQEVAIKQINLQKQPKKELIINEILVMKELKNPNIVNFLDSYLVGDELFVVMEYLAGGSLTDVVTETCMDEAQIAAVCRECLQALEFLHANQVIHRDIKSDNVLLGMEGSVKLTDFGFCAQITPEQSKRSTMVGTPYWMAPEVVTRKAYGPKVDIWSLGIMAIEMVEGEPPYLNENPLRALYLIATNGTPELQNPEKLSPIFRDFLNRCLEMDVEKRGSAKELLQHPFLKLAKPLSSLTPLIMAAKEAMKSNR
Sequence of Serine/threonine-protein kinase PAK 3 (O75914 whole entry): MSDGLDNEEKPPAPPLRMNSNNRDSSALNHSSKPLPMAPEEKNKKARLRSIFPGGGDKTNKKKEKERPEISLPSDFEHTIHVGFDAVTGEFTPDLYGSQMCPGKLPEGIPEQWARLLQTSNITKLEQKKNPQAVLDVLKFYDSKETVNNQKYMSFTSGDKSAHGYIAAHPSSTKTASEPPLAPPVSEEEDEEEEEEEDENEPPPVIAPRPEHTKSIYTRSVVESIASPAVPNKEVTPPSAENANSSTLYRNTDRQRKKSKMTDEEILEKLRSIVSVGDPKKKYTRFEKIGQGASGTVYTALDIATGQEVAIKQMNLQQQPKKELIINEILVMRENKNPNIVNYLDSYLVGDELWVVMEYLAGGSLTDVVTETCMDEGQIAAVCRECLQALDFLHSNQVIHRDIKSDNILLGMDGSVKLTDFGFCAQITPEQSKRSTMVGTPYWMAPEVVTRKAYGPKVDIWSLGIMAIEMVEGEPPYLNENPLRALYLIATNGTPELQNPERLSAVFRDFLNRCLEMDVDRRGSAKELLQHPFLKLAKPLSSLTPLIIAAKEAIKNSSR
Sequence of Cytochrome P450 3A4 (P08684 whole entry): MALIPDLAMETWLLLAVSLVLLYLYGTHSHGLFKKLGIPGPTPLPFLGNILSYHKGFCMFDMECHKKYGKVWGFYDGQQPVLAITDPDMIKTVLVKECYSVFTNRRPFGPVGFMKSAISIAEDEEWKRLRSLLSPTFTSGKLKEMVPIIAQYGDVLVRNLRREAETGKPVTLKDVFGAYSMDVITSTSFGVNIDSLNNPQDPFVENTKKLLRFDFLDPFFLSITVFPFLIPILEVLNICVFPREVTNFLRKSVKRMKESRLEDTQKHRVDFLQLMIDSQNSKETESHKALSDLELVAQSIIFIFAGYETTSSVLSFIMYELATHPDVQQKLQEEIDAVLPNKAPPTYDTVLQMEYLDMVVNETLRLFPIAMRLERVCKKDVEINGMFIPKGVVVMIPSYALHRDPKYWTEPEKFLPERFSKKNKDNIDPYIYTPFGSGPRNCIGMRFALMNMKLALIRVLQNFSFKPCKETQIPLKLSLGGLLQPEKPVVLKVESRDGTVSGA

Consider `CCN1c2ccc(F)cc2N=C(N[C@H]2CCN(C(=O)NC(C)(C)C)C2)c2cc(Cl)ccc21`, for which the dissociation constant Kd (as a rule, the equilibrium constant for the complex coming apart) was 1.1 µM in [1], > 40 µM in [3] and > 40 µM in data set [4]. Further, the solubility (usually how much of the substance goes into solution per volume) in [2] was < 4 µM.
As for `CCN1c2ccc(F)cc2N=C(N[C@H]2CCN(C(=O)OC(C)(C)C)C2)c2cc(Cl)ccc21`, the equilibrium dissociation constant (Kd) in data set [1] was > 40 µM; in data set [5], > 40 µM; in [3], > 40 µM; in [4], > 40 µM; in [7] it was 0.13 µM. Also, it took 0.19 µM to reach half-maximal inhibition in data set [6] (IC50).
`CN1CCN(C2=Nc3cc(F)ccc3Nc3ccc(F)cc32)CC1`: the IC50 (in general, the concentration that inhibits the measured activity by half) in [8] is 54 µM; in data set [6], 12 µM; in [9], 0.001 µM; in data set [10], 0.006 µM.
For `CCN1c2ccc(F)cc2N=C(N2CCN(C)CC2)c2cc(Cl)ccc21`, the Kd is > 40 µM in data set [1]; > 40 µM in data set [5]; > 40 µM in [3]; > 40 µM in data set [4]; 0.34 µM in data set [7]. In addition, in [6], the concentration for half-maximal inhibition (IC50) turned out to be 0.323 µM.
`CC(C)NC(=O)N1CC[C@H](NC2=Nc3cc(F)ccc3N(CC(F)F)c3ccc(Cl)cc32)C1`: the INH in data set [11] is 13.2 µM; in data set [12], 16.7 µM; in data set [13], > 20 µM. Besides, in data set [1], the Kd is 0.4 µM. The inhibition result in data set [14], in [15] and in data set [16] was “Active” throughout. The solubility is 55 µM (≈ 26.4 µg/mL) in data set [2] and > 1000 µM in data set [19]. The 50% inhibitory concentration (IC50) in data set [9] and in data set [10] was > 30 µM each time. Moreover, the “growth inhibition (GI)” value in data set [17] and in [20] was “Active” each time. Moreover, the permeability result in data set [18] is reported as “permeable”. Besides, in data set [21], the half-life – broadly, the time needed for the level to fall by half in the phase considered – stood at 3.5 min. In addition, in data set [22], the apical-to-basolateral permeability (Papp A→B) – broadly, the apparent permeability from the apical to the basolateral side of a cell layer – was determined as 0.428 ×10⁻⁶ cm/s.
For the compound `Oc1ccc2ccccc2c1SSc1c(O)ccc2ccccc12`, the half-maximal inhibitory concentration (IC50) in data set [23] is > 10 µM; in data set [24], 2.5 µM; in [25] it was > 10 µM; in data set [26], > 10 µM.
